An excerpt weighted towards active compounds, which were near 1.6% of everything screened.
PKA-R1A activ = PKA-R1A complex activation; 0.083% of 340,000 active; PKA-R1A dissociation, Cy5-IP20 fluorescence polarization; scaled: DMSO 0%, 113 µM cGMP 100%; P00514+P68181; activation, % at 11.4 µM; AID 504707;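 active = percent activation above the mean of all tested compounds plus 3 SD, cut at about 19% in these data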;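 also: higher means more PKAc released from R1A so a rise in polarization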
HNF4A DNA FP = change in binding of human HNF4 alpha to DNA; P41235; HNF4a-FITC DNA binding, fluorescence polarization, 1 h; activity change, % at 10 µM; 0.3% of 360,000 active; AID 1224865; in the data active = activity change above about 30%, passing the limit was not always enough
Target sequence (P41235 whole entry, looked up): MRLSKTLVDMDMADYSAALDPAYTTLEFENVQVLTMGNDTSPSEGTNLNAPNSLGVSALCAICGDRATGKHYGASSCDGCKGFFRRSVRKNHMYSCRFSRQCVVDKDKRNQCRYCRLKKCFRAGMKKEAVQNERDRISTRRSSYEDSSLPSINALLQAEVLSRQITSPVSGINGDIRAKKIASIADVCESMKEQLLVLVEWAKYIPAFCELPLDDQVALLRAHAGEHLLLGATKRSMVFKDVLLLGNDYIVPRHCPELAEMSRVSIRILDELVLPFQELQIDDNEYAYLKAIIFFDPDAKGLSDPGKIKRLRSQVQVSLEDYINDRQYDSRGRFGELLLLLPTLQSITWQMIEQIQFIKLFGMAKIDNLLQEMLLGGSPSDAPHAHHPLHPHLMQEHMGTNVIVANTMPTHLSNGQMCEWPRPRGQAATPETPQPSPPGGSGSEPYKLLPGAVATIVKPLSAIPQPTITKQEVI
TPT1 inh = blocks Candida albicans tRNA 2'-phosphotransferase; recombinant caTPT1, FP RNA substrate dephosphorylation; inhibition, % at 5 µM; 0.81% of 300,000 active; AID 1962;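 active = inhibition above the mean of all tested compounds plus 3 SD, set per screening campaign, cut at about 24% in these data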
Rpn11 inh = blocks the human proteasome subunit Rpn11. calls only at 20 µM. human 26S proteasome, Ub4-pepOG fluorescence polarization; 20S core pre-blocked with epoxomicin. 0.59% of 360,000 active. AID 588493. O00487;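 active = inhibition at 20 µM, scaled to each plate's controls, above about 33%, limit read from the data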
PKA-R2B act = activators of human PKA-R2B complex; P22694+P31323; PKA-R2B holoenzyme dissociation, Cy5-IP20 fluorescence polarization; R2B truncated from residue 108, S112A mutant; 0% DMSO only, 100% 113 µM cGMP; activation, % at 11.4 µM; 0.079% of 340,000 active; AID 504700;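 active = activation above a cutoff set at the mean over all compounds plus 3 SD, cut at about 18% in these data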;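 also: higher means more holoenzyme dissociation and a rise in polarization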
CSN deneddyl inh = blocks human CSN-mediated cullin deneddylation | Q92905 | Purified CSN, SCF-Nedd8-OG deneddylation, fluorescence polarization | inhibition, % at 12.5 µM | 0.38% of 360,000 active | AID 651999;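 active = pattern-corrected inhibition above about 35%, with an unprinted fluorescence ratio check between 0.5 and 1.5, limit read from the data, passing the limit was not always enough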
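Test system: Human Csn5 produced in HEK293T cells | Compound: 12.5 µM single point | Times: 90 min, room temperature | Signal: Fluorescence polarization readout | Read-out basis: % inhibition of substrate cleavage by Csn5 | Controls: no-enzyme wells high, enzyme-with-substrate wells low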
caTPT1 confirm = confirmation of Candida albicans TPT1 inhibitors | shares compounds with TPT1 inh | recombinant caTPT1, fluorescence polarization, RNase T1 coupled | inhibition, % at 5 µM | 74% of 2,400 active | AID 2149;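 active = inhibition above the primary screen limit, the mean inhibition of all tested compounds plus 3 SD, cut at about 25% in these data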
RNase T1 counter = counter-screen for TPT1 inhibitors: inhibitors of Aspergillus oryzae RNase T1; AID 2153; RNase T1 cleavage, fluorescence polarization, 1536-well; inhibition, % at 5 µM; 83% of 2,400 active; shares compounds with TPT1 inh;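 active = inhibition above the solvent-only control well mean plus 3 SD, limit set per screening run, cut at about 23% in these data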;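 also: inhibitors block cleavage so intact labeled substrate keeps polarization high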
Target sequence (P00651 whole entry, looked up): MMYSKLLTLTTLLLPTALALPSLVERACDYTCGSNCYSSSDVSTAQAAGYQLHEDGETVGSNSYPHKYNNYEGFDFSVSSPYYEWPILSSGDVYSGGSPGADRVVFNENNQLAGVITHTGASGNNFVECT
Hits are given with their value.

CN1C(=O)C(C)(C2=CCCCC2)C(=O)NC1=S (stereo unspecified) was read as PKA-R1A activ inactive, HNF4A DNA FP inactive, Rpn11 inh inactive, PKA-R2B act inactive and CSN deneddyl inh inactive.
`Cc1cccc(OP(N)(N)=O)c1C` gave PKA-R1A activ inactive, HNF4A DNA FP inactive, TPT1 inh inactive, Rpn11 inh inactive, PKA-R2B act inactive and CSN deneddyl inh 115.3.
`N#CC1c2ccccc2-n2nncc2CN1C(=O)CCc1ccccc1` (stereo unspecified) gave PKA-R1A activ inactive, HNF4A DNA FP inactive, Rpn11 inh inactive, PKA-R2B act inactive and CSN deneddyl inh inactive.
NC1C2CN3CCN(C2)CC1(c1ccccc1)C3 (stereo unspecified) was read as PKA-R1A activ inactive, HNF4A DNA FP 75.1, TPT1 inh inactive, Rpn11 inh inactive, PKA-R2B act inactive and CSN deneddyl inh inactive.
CCOC(=O)CNC(=O)N1Cc2cc(N3CCOCC3)ccc2-n2nncc2C1 was read as HNF4A DNA FP inactive, Rpn11 inh inactive and CSN deneddyl inh inactive.
For C=C1[C@@H](OC(C)=O)[C@]23C[C@@H]1[C@@H](OC(C)=O)CC2[C@]12C4C[C@H]3[C@H]1N(CC)C[C@]4(C)CC[C@@H]2O (stereo partly specified) the results were PKA-R1A activ inactive, HNF4A DNA FP inactive, TPT1 inh inactive, Rpn11 inh inactive, PKA-R2B act inactive and CSN deneddyl inh inactive.
For O=c1[nH]c(O)c(N=Nc2ccc(S(=O)(=O)N3CCOCC3)cc2)c(=O)[nH]1 the results were PKA-R1A activ inactive, HNF4A DNA FP inactive, TPT1 inh inactive, Rpn11 inh inactive, PKA-R2B act inactive and CSN deneddyl inh inactive.
For ClCCN1CCN(c2ccnc3cc(Cl)ccc23)CC1 the results were PKA-R1A activ inactive, HNF4A DNA FP inactive, TPT1 inh inactive, Rpn11 inh inactive, PKA-R2B act inactive and CSN deneddyl inh inactive.
For CCOc1ccc(N=Cc2c(O)n(CCc3ccc(OC)c(OC)c3)c(=O)[nH]c2=O)cc1 the results were PKA-R1A activ inactive, HNF4A DNA FP inactive, TPT1 inh inactive, Rpn11 inh inactive, PKA-R2B act inactive and CSN deneddyl inh inactive.
For CCOC(=O)C1CCN(Cc2ccc(Cl)nc2)CC1 the results were PKA-R1A activ inactive, HNF4A DNA FP inactive, TPT1 inh inactive, Rpn11 inh inactive, PKA-R2B act inactive and CSN deneddyl inh inactive.
Screening Cc1ccsc1C(=O)C1CCCN(Cc2cnc(N3CCOCC3)s2)C1 (stereo unspecified) returned PKA-R1A activ inactive, HNF4A DNA FP inactive, TPT1 inh inactive, Rpn11 inh inactive, PKA-R2B act inactive and CSN deneddyl inh 101.2.
For COC(=O)C1=C(c2cccc(OC)c2OC)C[C@@H]2CC[C@H]1N2C(=O)N1CCCC1 the results were PKA-R1A activ inactive, HNF4A DNA FP inactive, TPT1 inh inactive, Rpn11 inh inactive, PKA-R2B act inactive and CSN deneddyl inh inactive.
For CC(C)(C)n1nnnc1C(c1ccnc2ccccc12)N1CCC2(CC1)C(=O)NCN2c1ccccc1 (stereo unspecified) the results were HNF4A DNA FP inactive, Rpn11 inh inactive and CSN deneddyl inh 123.2.
CCCCN1C(=O)/C(=C\c2ccco2)C(=O)N(CCc2ccccc2)C1=O was read as PKA-R1A activ inactive, HNF4A DNA FP inactive, TPT1 inh 43.3, Rpn11 inh inactive, PKA-R2B act inactive, CSN deneddyl inh inactive, caTPT1 confirm inactive and RNase T1 counter inactive.
CCc1ccccc1NC(=O)N1C[C@H]2C[C@@H](C1)c1cccc(=O)n1C2 was read as PKA-R1A activ inactive, HNF4A DNA FP inactive, TPT1 inh inactive, Rpn11 inh inactive, PKA-R2B act inactive and CSN deneddyl inh inactive.
Screening CCOc1ccc([N+](=O)[O-])cc1CNCCc1ccccc1 returned PKA-R1A activ inactive, HNF4A DNA FP inactive, TPT1 inh inactive, Rpn11 inh inactive, PKA-R2B act inactive and CSN deneddyl inh inactive.
Cn1cccc1/C=C1\C(=O)NC(=O)N(Cc2ccccc2)C1=O was read as PKA-R1A activ inactive, HNF4A DNA FP inactive, TPT1 inh 24.9, Rpn11 inh inactive, PKA-R2B act inactive, CSN deneddyl inh inactive, caTPT1 confirm inactive and RNase T1 counter 33.8.
O=c1[nH]c2ccccc2n1C1CCN(C(CCc2ccccc2)c2nnnn2C2CCCC2)CC1 (stereo unspecified) was read as HNF4A DNA FP inactive, Rpn11 inh inactive and CSN deneddyl inh 106.4.
Screening CCCCn1c(N)c(C(=O)NCCN2CCOCC2)c2nc3ccccc3nc21 returned PKA-R1A activ inactive, HNF4A DNA FP inactive, TPT1 inh inactive, Rpn11 inh inactive, PKA-R2B act inactive and CSN deneddyl inh 36.5.
For O=C(COc1ccccc1)N1CCN(C2CCCC2)CC1 the results were PKA-R1A activ inactive, HNF4A DNA FP 40.3, TPT1 inh inactive, Rpn11 inh inactive, PKA-R2B act inactive and CSN deneddyl inh inactive.
CN(C)CCN=Cc1c(O)n(Cc2ccc3c(c2)OCO3)c(=S)[nH]c1=O was read as PKA-R1A activ inactive, HNF4A DNA FP inactive, TPT1 inh inactive, Rpn11 inh inactive, PKA-R2B act inactive and CSN deneddyl inh inactive.
CCOC(=O)[C@]12Cc3cc(Cl)ccc3[C@H]1N(CC(=O)OC)C(=O)c1ccccc12 was read as HNF4A DNA FP inactive and CSN deneddyl inh inactive.
`NS(=O)(=O)c1ccc(-c2ccc(C=C3C(=O)NC(=S)NC3=O)o2)cc1` gave TPT1 inh 36.2.
O=c1[nH]c(O)c(C=Nc2ccccc2Oc2ccccc2)c(=O)[nH]1 was read as PKA-R1A activ inactive, HNF4A DNA FP inactive, TPT1 inh inactive, Rpn11 inh inactive, PKA-R2B act inactive and CSN deneddyl inh 47.7.
For C=CCN1C(=O)NC(=O)/C(=C/c2cccn2C)C1=O the results were PKA-R1A activ inactive, HNF4A DNA FP inactive, TPT1 inh 51.5, Rpn11 inh inactive, PKA-R2B act inactive, CSN deneddyl inh inactive, caTPT1 confirm inactive and RNase T1 counter inactive.
`O=C1NC(=O)C(=C/C=C/c2coc3ccc(Br)cc3c2=O)C(=O)N1` gave TPT1 inh 38.5.
Screening O=C1NC(=O)N(Cc2ccccc2)C(=O)/C1=C\c1ccco1 returned PKA-R1A activ inactive, HNF4A DNA FP inactive, TPT1 inh 65.8, Rpn11 inh inactive, PKA-R2B act inactive, CSN deneddyl inh inactive, caTPT1 confirm inactive and RNase T1 counter 22.5.
